From ChEMBL document CHEMBL1649299, “Eradication of intracellular Salmonella enterica serovar Typhimurium with a small-molecule, host cell-directed agent” (Antimicrob Agents Chemother, 2009)
The source made the active and inactive calls.

What was measured:
Salmonella typhimurium [1] = assay: Antimicrobial activity against Salmonella enterica serovar Typhimurium ATCC 14028 infected in mouse RAW264.7 cells assessed as reduction of bacterial count at 1 uM pretreated 30 mins before infection measured after 1 hr; format: functional, organism-based; settings: Salmonella enterica subsp. enterica serovar Typhimurium
Outline: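 Bacteria were pre-exposed to vehicle (DMSO) or 1 μM drug in culture medium for 30 min. They were then used to infect RAW264.7 cells at MOI 25 for 30 min, followed by 100 μg/ml gentamicin for 1 h and PBS washes. Intracellular bacteria were counted as CFU 1 h later after Triton X-100 lysis.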

Salmonella typhimurium [2] = assay: Antimicrobial activity against Salmonella enterica serovar Typhimurium ATCC 14028 infected in BALB/c mouse assessed as reduction of spleen bacterial load at 5 mg/kg, administered intragastrically after 24 hrs of post infection qd for 4 days measured on day 5 relative to control; format: functional, Salmonella enterica subsp. enterica serovar Typhimurium; set-up: scale not given: the % may be the effect or the level left; settings: route intragastric
Outline: (§1)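 Female BALB/c mice, 8–10 weeks old, were infected by intragastric gavage with an overnight culture at 10^5 organisms in 0.1 ml PBS (50% lethal dose). Starting 24 h post-infection, drug in 0.5% methylcellulose–0.1% Tween 80 in water was given by gavage once daily for 4 days at 1, 2.5 or 5 mg/kg, 7–9 mice per group. On day 5 post-infection, liver and spleen were homogenized in 10 ml cold PBS and plated on LB agar to count CFU.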

[3] = molecular target: RAC-alpha serine/threonine-protein kinase (Mus musculus) (UniProt P31750); assay: Inhibition of Akt phosphorylation in mouse RAW264.7 cells infected with Salmonella enterica serovar Typhimurium ATCC 14028 assessed as decrease of p-308Thr-Akt level after 8 hrs by Western blotting; format: cell-based
Outline: (§2)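 Infected RAW264.7 cells were treated for 8 h and then lysed in M-PER on ice. Lysates (25 μg/lane) were run on SDS gels and transferred to nitrocellulose. Membranes were blocked with 3% skim milk in TBS, incubated with primary antibody for 12 h at 4°C and then HRP secondary, and detected by enhanced chemiluminescence.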

Salmonella typhimurium [4] = assay: Antimicrobial activity against Salmonella enterica serovar Typhimurium ATCC 14028 infected in mouse RAW264.7 cells assessed as inhibition of intracellular bacterial growth at 1 uM after 4 hrs in presence of vacuolar ATPase inhibitor bafilomycin A1; format: functional, organism-based; settings: Salmonella enterica subsp. enterica serovar Typhimurium
Outline: (§3)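 Macrophages were seeded at 5.0 × 10^5 cells/well for 12–16 h; THP-1 cells were first differentiated with 20 nM TPA for 48 h. Bacteria were subcultured 3 h in LB and added at MOI 25 for 30 min. Cells then received 100 μg/ml gentamicin for 1 h and were washed. Treatment was in medium with 10% FBS and 10 μg/ml gentamicin. Survivors were released with 0.1% Triton X-100 and counted as CFU on LB agar after 16 h at 37°C.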

Salmonella typhimurium [5] = assay: Antimicrobial activity against Salmonella enterica serovar Typhimurium ATCC 14028 infected in mouse RAW264.7 cells transfected with shRNA assessed as reduction of Beclin-1 expression at 1 uM after 2 hrs by immunoblotting relative to control; format: functional, Salmonella enterica subsp. enterica serovar Typhimurium; set-up: scale not given: the % may be the effect or the level left
Outline: (§4)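 Beclin-1 or Atg7 shRNA plasmids, with GFP shRNA as control, were nucleofected into RAW264.7 cells (2 × 10^6 cells, 2 μg DNA). Stable clones were selected with 2 μg/ml puromycin and kept in 1 μg/ml. Knockdown was measured by immunoblotting.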

[6] = molecular target: RAC-alpha serine/threonine-protein kinase (Mus musculus) (UniProt P31750); assay: Inhibition of Akt phosphorylation in mouse RAW264.7 cells infected with Salmonella enterica serovar Typhimurium ATCC 14028 assessed as decrease of phosphorylated GSK3-beta level at 1 uM after 8 hrs by Western blotting; format: cell-based; outline: as §2
RAW264.7 [7] = assay: Cytotoxicity against mouse RAW264.7 cells assessed as cell viability after 24 hrs by MTT assay; format: cell-based; settings: RAW264.7, 24 h
Salmonella typhimurium [8] = assay: Antimicrobial activity against Salmonella enterica serovar Typhimurium ATCC 14028 infected in mouse RAW264.7 cells assessed as colocalization of organism with autophagosomes at 1 uM after 1 hr by immunofluorescence microscopic analysis relative to control; format: functional, Salmonella enterica subsp. enterica serovar Typhimurium
Outline: (§5)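 RAW264.7 cells were fixed in 4% formaldehyde for 20 min at 25°C, permeabilized with 0.5% Triton X-100, and blocked overnight in 3% BSA. Staining used primary antibody (anti-LC3 for autophagosomes) for 1 h, then fluorescent secondary antibody for 1 h, with DAPI for nuclei. Slides were read by wide-field or confocal microscopy. For colocalization, only bacteria in direct contact with autophagosomes in 3-D confocal images were scored. Giant puncta were defined as ≥1 μm.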

Salmonella typhimurium [9] = assay: Antimicrobial activity against Salmonella enterica serovar Typhimurium ATCC 14028 infected in mouse RAW264.7 cells assessed as inhibition of intracellular bacterial growth at 1 uM after 8 to 24 hrs in presence of gentamicin; format: functional, organism-based; settings: Salmonella enterica subsp. enterica serovar Typhimurium; outline: as §3
Salmonella typhimurium [10] = assay: Antimicrobial activity against Salmonella enterica serovar Typhimurium ATCC 14028 infected in mouse RAW264.7 cells transfected with HA-tagged CA-Akt1 assessed as inhibition of intracellular bacterial survival at 1 uM after 8 hrs; format: functional, organism-based; settings: Salmonella enterica subsp. enterica serovar Typhimurium; outline: as §3
Salmonella typhimurium [11] = assay: Antimicrobial activity against Salmonella enterica serovar Typhimurium ATCC 14028 infected in BALB/c mouse assessed as reduction of liver bacterial load at 2.5 mg/kg, administered intragastrically after 24 hrs of post infection qd for 4 days measured on day 5 relative to control; format: functional, Salmonella enterica subsp. enterica serovar Typhimurium; set-up: scale not given: the % may be the effect or the level left; settings: route intragastric; outline: as §1
Salmonella typhimurium [12] = assay: Antimicrobial activity against Salmonella enterica serovar Typhimurium ATCC 14028 infected in mouse RAW264.7 cells assessed as inhibition of intracellular bacterial growth at 1 uM after 8 hrs; format: functional, Salmonella enterica subsp. enterica serovar Typhimurium; set-up: scale not given: the % may be the effect or the level left
Outline: (§6)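 RAW264.7 cells were seeded at 5.0 × 10^5 cells/well for 12–16 h. Log-phase bacteria (1:33 subculture, 3 h in LB, 37°C) were added at MOI 25 for 30 min. Extracellular bacteria were killed with 100 μg/ml gentamicin for 1 h, then washed off. Cells were treated in medium with 10% FBS and 10 μg/ml gentamicin (DMSO 0.1% final) and lysed with 0.1% Triton X-100. CFU were counted on LB agar after 16 h at 37°C.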

Salmonella typhimurium [13] = assay: Antimicrobial activity against Salmonella enterica serovar Typhimurium ATCC 14028 infected in BALB/c mouse assessed as reduction of spleen bacterial load at 2.5 mg/kg, administered intragastrically after 24 hrs of post infection qd for 4 days measured on day 5 relative to control; format: functional, Salmonella enterica subsp. enterica serovar Typhimurium; set-up: scale not given: the % may be the effect or the level left; settings: route intragastric; outline: as §1
RAW264.7 [14] = assay: Induction of autophagy in mouse RAW264.7 cells assessed as LC3-positive puncta with diameter greater than 1 uM in cytoplasm at 1 uM by immunofluorescence microscopic analysis; format: functional, cell-based; outline: as §5
Salmonella typhimurium [15] = assay: Antimicrobial activity against Salmonella enterica serovar Typhimurium ATCC 14028 infected in mouse RAW264.7 cells assessed as inhibition of intracellular bacterial growth at 1 uM after 4 hrs; format: functional, organism-based, Salmonella enterica subsp. enterica serovar Typhimurium; outline: as §6
Salmonella typhimurium [16] = assay: Antimicrobial activity against Salmonella enterica serovar Typhimurium ATCC 14028 infected in mouse RAW264.7 cells assessed as reduction in bacterial load at 1 uM after 8 hrs by immunofluorescent staining; format: functional, Salmonella enterica subsp. enterica serovar Typhimurium; set-up: scale not given: the % may be the effect or the level left; outline: as §5
[17] = molecular target: RAC-alpha serine/threonine-protein kinase (Mus musculus) (UniProt P31750); assay: Inhibition of Akt phosphorylation in mouse RAW264.7 cells infected with Salmonella enterica serovar Typhimurium ATCC 14028 assessed as decrease of p-473Ser-Akt level after 8 hrs by Western blotting; format: cell-based; outline: as §2
Salmonella typhimurium [18] = assay: Antimicrobial activity against Salmonella enterica serovar Typhimurium ATCC 14028 infected in mouse RAW264.7 cells assessed as reduction of bacterial survival at 1 uM after 2 hrs relative to control; format: functional, Salmonella enterica subsp. enterica serovar Typhimurium; outline: as §6
Salmonella typhimurium [19] = assay: Antimicrobial activity against Salmonella enterica serovar Typhimurium ATCC 14028 infected in mouse RAW264.7 cells transfected with shRNA assessed as reduction of Atg7 expression at 1 uM after 2 hrs by immunoblotting relative to control; format: functional, Salmonella enterica subsp. enterica serovar Typhimurium; set-up: scale not given: the % may be the effect or the level left; outline: as §4
RAW264.7 [20] = assay: Induction of autophagy in mouse RAW264.7 cells assessed as increase of LC3 punctum formation at 1 uM by immunofluorescence microscopic analysis; format: functional, cell-based; outline: as §5
Salmonella typhimurium [21] = assay: Antimicrobial activity against Salmonella enterica serovar Typhimurium ATCC 14028 infected in BALB/c mouse assessed as increase of host survival days at 2.5 mg/kg, po administered after 24 hrs of post infection qd relative to control
Salmonella typhimurium [22] = assay: Antimicrobial activity against Salmonella enterica serovar Typhimurium ATCC 14028 at 1 to 5 uM after 480 mins; format: functional, organism-based; settings: Salmonella enterica subsp. enterica serovar Typhimurium
Salmonella typhimurium [23] = assay: Antimicrobial activity against Salmonella enterica serovar Typhimurium ATCC 14028 infected in human TPA-differentiated THP1 cells; format: functional, organism-based; settings: Salmonella enterica subsp. enterica serovar Typhimurium, THP-1; outline: as §3
Salmonella typhimurium [24] = assay: Antimicrobial activity against Salmonella enterica serovar Typhimurium ATCC 14028 infected in BALB/c mouse assessed as reduction of liver bacterial load at 5 mg/kg, administered intragastrically after 24 hrs of post infection qd for 4 days measured on day 5 relative to control; format: functional, Salmonella enterica subsp. enterica serovar Typhimurium; set-up: scale not given: the % may be the effect or the level left; settings: route intragastric; outline: as §1
Salmonella typhimurium [25] = assay: Antimicrobial activity against Salmonella enterica serovar Typhimurium ATCC 14028 infected in mouse RAW264.7 cells assessed as inhibition of intracellular bacterial growth after 8 hrs; format: functional, organism-based, Salmonella enterica subsp. enterica serovar Typhimurium; settings: ATCC 14028, RAW264.7, 8 h; outline: as §6
RAW264.7 [26] = assay: Cytotoxicity against mouse RAW264.7 cells assessed as cell viability at 1 uM after 24 hrs by MTT assay; format: cell-based; settings: raw264.7, 24 h
RAW264.7 [27] = assay: Cytotoxicity against Salmonella enterica serovar Typhimurium ATCC 14028 infected in mouse RAW264.7 cells assessed as cell viability at 1 uM after 24 hrs by MTT assay; format: cell-based; settings: raw264.7, 24 h
Salmonella typhimurium [28] = assay: Antimicrobial activity against Salmonella enterica serovar Typhimurium ATCC 14028 infected in mouse J774.1 cells; format: functional, organism-based; settings: Salmonella enterica subsp. enterica serovar Typhimurium; outline: as §3
Salmonella typhimurium [29] = assay: Antimicrobial activity against Salmonella enterica serovar Typhimurium ATCC 14028 infected in mouse RAW264.7 cells transfected with HA-tagged CA-Akt1 assessed as inhibition of intracellular bacterial survival at 1 uM after 2 hrs; format: functional, organism-based; settings: Salmonella enterica subsp. enterica serovar Typhimurium; outline: as §3

RAC-alpha serine/threonine-protein kinase (Mus musculus), sequence (P31750 whole entry): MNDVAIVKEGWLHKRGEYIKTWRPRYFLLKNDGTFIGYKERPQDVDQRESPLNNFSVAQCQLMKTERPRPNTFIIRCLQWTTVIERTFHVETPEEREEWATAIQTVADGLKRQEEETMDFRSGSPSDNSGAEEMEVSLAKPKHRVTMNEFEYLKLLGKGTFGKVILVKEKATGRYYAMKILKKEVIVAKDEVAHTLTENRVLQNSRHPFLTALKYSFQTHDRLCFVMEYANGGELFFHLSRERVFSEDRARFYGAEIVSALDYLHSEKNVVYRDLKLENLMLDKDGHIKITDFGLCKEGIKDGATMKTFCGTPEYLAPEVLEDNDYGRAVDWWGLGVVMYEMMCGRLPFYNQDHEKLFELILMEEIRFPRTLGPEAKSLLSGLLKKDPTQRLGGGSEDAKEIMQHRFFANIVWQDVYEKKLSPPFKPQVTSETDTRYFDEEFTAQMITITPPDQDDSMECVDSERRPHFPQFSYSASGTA

NCC(=O)Nc1ccc(-n2nc(C(F)(F)F)cc2-c2ccc3c(ccc4ccccc43)c2)cc1 [AR-12]
Activity (Salmonella typhimurium [1]): inactive | Activity (Salmonella typhimurium [2]): 90% | inhibition [3]: Dose-dependent effect | Activity (Salmonella typhimurium [4]): Active | Activity (Salmonella typhimurium [5]): 83% | inhibition [6]: Active | IC50 (RAW264.7 [7]): > 10000 nM | Activity (Salmonella typhimurium [8]): 21.2% | Activity (Salmonella typhimurium [9]): Active | Activity (Salmonella typhimurium [10]): inactive | Activity (Salmonella typhimurium [11]): 99% | Activity (Salmonella typhimurium [12]): 90% | Activity (Salmonella typhimurium [13]): 98% | Activity (RAW264.7 [14]): Active | Activity (Salmonella typhimurium [15]): Active | Activity (Salmonella typhimurium [16]): 82% | inhibition [17]: Dose-dependent effect | Activity (Salmonella typhimurium [18]): 25% | Activity (Salmonella typhimurium [19]): 43% | Activity (RAW264.7 [20]): Active | Survival (Salmonella typhimurium [21]): 8.1 days | Activity (Salmonella typhimurium [22]): inactive | Activity (Salmonella typhimurium [23]): Active | Activity (Salmonella typhimurium [24]): 96% | IC50 (Salmonella typhimurium [25]): 200 nM | Activity (RAW264.7 [26]): Non-toxic | Activity (RAW264.7 [27]): Non-toxic | Activity (Salmonella typhimurium [28]): Active | Activity (Salmonella typhimurium [29]): Active
